{"source": "ChEMBL document CHEMBL1671716", "about": "“Antimicrobial susceptibility patterns for recent clinical isolates of anaerobic bacteria in South Korea” (2010)", "format_in_all_cases": "functional", "key": {"Eggerthella lenta": {"test_system": "Eggerthella lenta", "assay": "Antimicrobial activity against Eubacterium lentum after 48 hrs by agar dilution method in presence of 4 ug/ml beta-lactamase inhibitor Tazobactam", "method_in_brief": "(§1)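 CLSI agar dilution (M11-A7); inoculum 10^5 CFU applied by replicator; plates incubated anaerobically 48 h at 37°C. For piperacillin-tazobactam, tazobactam held constant at 4 μg/ml.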"}, "Hoylesella oralis": {"test_system": "Hoylesella oralis", "assay": "Antimicrobial activity against Prevotella oralis assessed as percent susceptible isolates after 48 hrs by agar dilution method in presence of 4 ug/ml beta-lactamase inhibitor Tazobactam"}, "Prevotella intermedia [1]": {"test_system": "Prevotella intermedia", "assay": "Antimicrobial activity against Prevotella intermedia assessed as percent susceptible isolates after 48 hrs by agar dilution method in presence of 4 ug/ml beta-lactamase inhibitor Tazobactam", "method_in_brief": "as §1"}, "Bacteroides fragilis": {"test_system": "Bacteroides fragilis", "assay": "Antimicrobial activity against Bacteroides fragilis after 48 hrs by agar dilution method in presence of 4 ug/ml beta-lactamase inhibitor Tazobactam", "method_in_brief": "(§2)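 MICs by CLSI agar dilution for piperacillin combined with tazobactam, with tazobactam held constant at 4 μg/ml. Clinical anaerobe isolates inoculated at 10^5 CFU by Steers replicator. Plates kept in an anaerobic chamber at 37°C for 48 h.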"}, "Schaalia odontolytica [2]": {"test_system": "Schaalia odontolytica", "assay": "Antimicrobial activity against Actinomyces odontolyticus assessed as percent susceptible isolates after 48 hrs by agar dilution method in presence of 4 ug/ml beta-lactamase inhibitor Tazobactam", "conditions": "pooled result: one value given for 8 cell lines, strains, targets or settings"}, "Clostridioides difficile [3]": {"test_system": "Clostridioides difficile", "assay": "Antimicrobial activity against Clostridium difficile assessed as percent susceptible isolates after 48 hrs by agar dilution method in presence of 4 ug/ml beta-lactamase inhibitor Tazobactam", "method_in_brief": "as §1"}, "[4]": {"test_system": "Peptostreptococcus anaerobius", "assay": "Antimicrobial activity against Peptostreptococcus anaerobius assessed as percent susceptible isolates after 48 hrs by agar dilution method in presence of 4 ug/ml beta-lactamase inhibitor Tazobactam", "method_in_brief": "as §1"}, "Clostridioides difficile [5]": {"test_system": "Clostridioides difficile", "assay": "Antimicrobial activity against Clostridium difficile assessed as percent resistant isolates after 48 hrs by agar dilution method in presence of 4 ug/ml beta-lactamase inhibitor Tazobactam", "method_in_brief": "(§3)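 CLSI agar dilution on recent Korean clinical anaerobe isolates. Inoculum 10^5 CFU per spot by replicator. Plates incubated in an anaerobic chamber at 37°C for 48 h. For piperacillin plus tazobactam, tazobactam was held constant at 4 μg/ml. Resistance and susceptibility rates derived from MICs.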"}, "Schaalia odontolytica [6]": {"test_system": "Schaalia odontolytica", "assay": "Antimicrobial activity against Actinomyces odontolyticus after 48 hrs by agar dilution method in presence of 4 ug/ml beta-lactamase inhibitor Tazobactam", "method_in_brief": "as §2"}, "Prevotella intermedia [7]": {"test_system": "Prevotella intermedia", "assay": "Antimicrobial activity against Prevotella intermedia after 48 hrs by agar dilution method in presence of 4 ug/ml beta-lactamase inhibitor Tazobactam", "method_in_brief": "as §1"}, "Prevotella bivia [8]": {"test_system": "Prevotella bivia", "assay": "Antimicrobial activity against Prevotella bivia assessed as percent susceptible isolates after 48 hrs by agar dilution method in presence of 4 ug/ml beta-lactamase inhibitor Tazobactam", "method_in_brief": "as §1"}, "Prevotella buccae": {"test_system": "Prevotella buccae", "assay": "Antimicrobial activity against Prevotella buccae after 48 hrs by agar dilution method in presence of 4 ug/ml beta-lactamase inhibitor Tazobactam", "conditions": "Segatella buccae", "method_in_brief": "as §1"}, "Phocaeicola vulgatus": {"test_system": "Phocaeicola vulgatus", "assay": "Antimicrobial activity against Bacteroides vulgatus assessed as percent resistant isolates after 48 hrs by agar dilution method in presence of 4 ug/ml beta-lactamase inhibitor Tazobactam", "method_in_brief": "as §3"}, "Clostridium perfringens": {"test_system": "Clostridium perfringens", "assay": "Antimicrobial activity against Clostridium perfringens after 48 hrs by agar dilution method in presence of 4 ug/ml beta-lactamase inhibitor Tazobactam", "method_in_brief": "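Agar dilution per CLSI on Korean clinical C. perfringens isolates. Tazobactam at a fixed 4 μg/ml with piperacillin. 10^5 CFU spotted by replicator, then 48 h at 37°C in an anaerobic chamber. MIC read.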"}, "Fusobacterium mortiferum": {"test_system": "Fusobacterium mortiferum", "assay": "Antimicrobial activity against Fusobacterium mortiferum after 48 hrs by agar dilution method in presence of 4 ug/ml beta-lactamase inhibitor Tazobactam", "method_in_brief": "as §1"}, "[9]": {"test_system": "Peptoniphilus asaccharolyticus", "assay": "Antimicrobial activity against Peptoniphilus asaccharolyticus assessed as percent susceptible isolates after 48 hrs by agar dilution method in presence of 4 ug/ml beta-lactamase inhibitor Tazobactam", "method_in_brief": "as §1"}, "Clostridioides difficile [10]": {"test_system": "Clostridioides difficile", "assay": "Antimicrobial activity against Clostridium difficile after 48 hrs by agar dilution method in presence of 4 ug/ml beta-lactamase inhibitor Tazobactam", "method_in_brief": "as §1"}, "Fusobacterium nucleatum": {"test_system": "Fusobacterium nucleatum", "assay": "Antimicrobial activity against Fusobacterium nucleatum after 48 hrs by agar dilution method in presence of 4 ug/ml beta-lactamase inhibitor Tazobactam", "method_in_brief": "as §1"}, "Prevotella bivia [11]": {"test_system": "Prevotella bivia", "assay": "Antimicrobial activity against Prevotella bivia assessed as percent resistant isolates after 48 hrs by agar dilution method in presence of 4 ug/ml beta-lactamase inhibitor Tazobactam", "method_in_brief": "as §3"}, "[12]": {"test_system": "Bifidobacterium adolescentis", "assay": "Antimicrobial activity against Bifidobacterium adolescentis after 48 hrs by agar dilution method in presence of 4 ug/ml beta-lactamase inhibitor Tazobactam", "method_in_brief": "as §2"}, "[13]": {"test_system": "Bacteroides thetaiotaomicron", "assay": "Antimicrobial activity against Bacteroides thetaiotaomicron assessed as percent resistant isolates after 48 hrs by agar dilution method in presence of 4 ug/ml beta-lactamase inhibitor Tazobactam", "method_in_brief": "as §3"}, "Prevotella bivia [14]": {"test_system": "Prevotella bivia", "assay": "Antimicrobial activity against Prevotella bivia after 48 hrs by agar dilution method in presence of 4 ug/ml beta-lactamase inhibitor Tazobactam", "method_in_brief": "as §1"}, "Fusobacterium varium": {"test_system": "Fusobacterium varium", "assay": "Antimicrobial activity against Fusobacterium varium after 48 hrs by agar dilution method in presence of 4 ug/ml beta-lactamase inhibitor Tazobactam", "method_in_brief": "as §1"}, "Eubacterium sp.": {"test_system": "Eubacterium sp.", "assay": "Antimicrobial activity against Eubacterium sp. after 48 hrs by agar dilution method in presence of 4 ug/ml beta-lactamase inhibitor Tazobactam", "method_in_brief": "as §1"}}}
{"smiles": "CCN1CCN(C(=O)N[C@@H](C(=O)N[C@@H]2C(=O)N3[C@@H]2SC(C)(C)[C@@H]3C(=O)O)c2ccccc2)C(=O)C1=O", "note": "[PIPERACILLIN]", "values": [{"measurement": "MIC50", "setting": "Eggerthella lenta", "result": 0.5, "unit": "µg/mL"}, {"measurement": "MIC90", "setting": "Eggerthella lenta", "result": 8, "unit": "µg/mL"}, {"measurement": "Activity", "setting": "Hoylesella oralis", "result": 100, "unit": "%"}, {"measurement": "Activity", "setting": "Prevotella intermedia [1]", "result": 100, "unit": "%"}, {"measurement": "MIC50", "setting": "Bacteroides fragilis", "result": 1, "unit": "µg/mL"}, {"measurement": "MIC90", "setting": "Bacteroides fragilis", "result": 4, "unit": "µg/mL"}, {"measurement": "Activity", "setting": "Schaalia odontolytica [2]", "result": 92, "unit": "%"}, {"measurement": "Activity", "setting": "Clostridioides difficile [3]", "result": 100, "unit": "%"}, {"measurement": "Activity", "setting": "[4]", "result": 100, "unit": "%"}, {"measurement": "Activity", "setting": "Clostridioides difficile [5]", "result": 0, "unit": "%"}, {"measurement": "MIC50", "setting": "Schaalia odontolytica [6]", "result": 0.5, "unit": "µg/mL"}, {"measurement": "MIC90", "setting": "Schaalia odontolytica [6]", "result": 8, "unit": "µg/mL"}, {"measurement": "MIC50", "setting": "Prevotella intermedia [7]", "result": "≤ 0.03", "unit": "µg/mL"}, {"measurement": "MIC90", "setting": "Prevotella intermedia [7]", "result": "≤ 0.03", "unit": "µg/mL"}, {"measurement": "Activity", "setting": "Prevotella bivia [8]", "result": 100, "unit": "%"}, {"measurement": "MIC50", "setting": "Prevotella buccae", "result": "≤ 0.03", "unit": "µg/mL"}, {"measurement": "MIC90", "setting": "Prevotella buccae", "result": 4, "unit": "µg/mL"}, {"measurement": "Activity", "setting": "Phocaeicola vulgatus", "result": 7, "unit": "%"}, {"measurement": "MIC50", "setting": "Clostridium perfringens", "result": 0.25, "unit": "µg/mL"}, {"measurement": "MIC90", "setting": "Clostridium perfringens", "result": 0.5, "unit": "µg/mL"}, {"measurement": "MIC", "setting": "Fusobacterium mortiferum", "result": 0.03, "unit": "µg/mL"}, {"measurement": "Activity", "setting": "[9]", "result": 100, "unit": "%"}, {"measurement": "MIC50", "setting": "Clostridioides difficile [10]", "result": 4, "unit": "µg/mL"}, {"measurement": "MIC90", "setting": "Clostridioides difficile [10]", "result": 8, "unit": "µg/mL"}, {"measurement": "MIC", "setting": "Fusobacterium nucleatum", "result": 0.03, "unit": "µg/mL"}, {"measurement": "Activity", "setting": "Prevotella bivia [11]", "result": 0, "unit": "%"}, {"measurement": "MIC50", "setting": "[12]", "result": 0.5, "unit": "µg/mL"}, {"measurement": "MIC90", "setting": "[12]", "result": 8, "unit": "µg/mL"}, {"measurement": "Activity", "setting": "[13]", "result": 7, "unit": "%"}, {"measurement": "MIC50", "setting": "Prevotella bivia [14]", "result": "≤ 0.03", "unit": "µg/mL"}, {"measurement": "MIC90", "setting": "Prevotella bivia [14]", "result": 4, "unit": "µg/mL"}, {"measurement": "MIC", "setting": "Fusobacterium varium", "result": 0.03, "unit": "µg/mL"}, {"measurement": "MIC50", "setting": "Eubacterium sp.", "result": 0.5, "unit": "µg/mL"}, {"measurement": "MIC90", "setting": "Eubacterium sp.", "result": 8, "unit": "µg/mL"}]}
